This is a sample that favours compounds with a hit; in the whole collection about 4% have one here.
TAAR1 antagonist – human TAAR1 antagonists, primary screen, Fluo-8 calcium fluorescence, CHO RD-HGA16 cells; AID 624466, 2012; inhibition, % at 3 µM; antagonist; Trace amine-associated receptor 1 (Homo sapiens), Q96RJ0; hit rate 1.5% among 360,000;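 active = inhibition above a per-plate cutoff, the mean inhibition of test compounds on that plate plus 3 SD, cut at about 49% in these data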;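 note: 0% = DMSO plus EC80 beta-PEA response and 100% = DMSO alone without agonist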
Target sequence (Q96RJ0 whole entry, looked up): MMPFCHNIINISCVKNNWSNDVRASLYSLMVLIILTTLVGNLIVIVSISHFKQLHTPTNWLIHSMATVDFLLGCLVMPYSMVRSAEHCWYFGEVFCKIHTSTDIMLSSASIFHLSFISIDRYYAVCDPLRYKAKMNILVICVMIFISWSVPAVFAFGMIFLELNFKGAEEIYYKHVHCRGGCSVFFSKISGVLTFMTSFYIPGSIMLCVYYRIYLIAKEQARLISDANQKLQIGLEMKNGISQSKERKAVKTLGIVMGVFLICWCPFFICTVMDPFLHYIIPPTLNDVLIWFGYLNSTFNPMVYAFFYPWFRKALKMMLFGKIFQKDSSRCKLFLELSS
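Test system: hTAAR1-expressing CHO RD-HGA16 cells, Gα16-coupled; Probe or stimulus: EC80 β-phenethylamine stimulus; Compound dosing: single nominal final test compound concentration of 3 µM; Timing: 140 s kinetic read after compound, 140 s after agonist; Signal: Fluo-8 calcium-sensitive fluorescence; Measure: % inhibition of agonist calcium response; Controls: DMSO and EC80 PEA controls.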
GPR7 antag – GPR7 receptor antagonists, primary screen, cell-based, fluorescence, single concentration; inhibition, % at 4.4 µM; Neuropeptides B/W receptor type 1 (Homo sapiens), P48145; hit rate 1.1% among 290,000; AID 1861, 2009; GPR7-expressing cells, fluorescence antagonist assay; in the data active = inhibition above about 16%, passing the limit was not always enough;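 note: cells stimulated with the agonist NPW; 0% = agonist with vehicle and 100% = vehicle without agonist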
Target sequence (P48145 whole entry, looked up): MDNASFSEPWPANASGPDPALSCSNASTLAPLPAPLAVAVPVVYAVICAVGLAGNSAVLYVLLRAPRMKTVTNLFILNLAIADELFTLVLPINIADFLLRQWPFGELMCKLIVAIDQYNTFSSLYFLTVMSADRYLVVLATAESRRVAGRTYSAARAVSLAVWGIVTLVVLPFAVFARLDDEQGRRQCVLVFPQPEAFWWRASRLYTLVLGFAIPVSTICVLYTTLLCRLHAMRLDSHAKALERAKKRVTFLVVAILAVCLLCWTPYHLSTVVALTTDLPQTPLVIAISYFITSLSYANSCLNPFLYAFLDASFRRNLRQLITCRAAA
DAGLB inh – DAGLB lipase inhibitors, primary screen, biochemical, fluorescence, HTS; Diacylglycerol lipase-beta (Homo sapiens), Q8NCG7; HEK293T DAGLB membrane lysate, EnzChek fluorogenic substrate; inhibition, % at 5.17 µM; hit rate 0.059% among 340,000; AID 504411, 2011; in the data active = inhibition above about 34%;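 note: 0% = enzyme with vehicle and 100% = wells lacking enzyme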
MPTP inh – mitochondrial permeability transition pore inhibitors, primary screen, biochemical, isolated mouse mitochondria, absorbance | Ca2+ swelling absorbance, 30 min | inhibition, % at 10 µM | hit rate 1.4% among 360,000;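 active = inhibition of 50% or more, scaled per plate between neutral and stimulator controls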;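 note: 0% = DMSO wells given calcium and 100% = 1 mM EGTA wells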
TAAR1 ag – human TAAR1 agonists, primary screen, Fluo-8 calcium fluorescence, CHO RD-HGA16 cells; activation, % at 3 µM; AID 624467, 2012; Trace amine-associated receptor 1 (Homo sapiens), Q96RJ0; hit rate 0.99% among 360,000; vehicle wells 0%, saturating PEA agonist 100%;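 active = activation above the mean activation of all test compounds in the run plus 3 SD, cut at about 38% in these data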
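Assay system – CHO-derived RD-HGA16 cells with stable Gα16 and human TAAR1 · Compound dosing – one-point dosing at 3 µM (nominal) · Incubation – 17-24 h seeding, 75 min 37 °C dye, 30 min RT · Measured by – kinetic Fluo-8 calcium fluorescence · Control set – DMSO vehicle as 0%, PEA at EC100 as 100% · Repeats – single well for each compound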
GPR7 antag cf – GPR7 receptor antagonists, confirmation, cell-based, fluorescence, single concentration | shares compounds with GPR7 antag | GPR7-expressing cells, calcium fluorescence antagonist mode | inhibition, % at 4.4 µM | hit rate 52% among 2,400 | AID 1952, 2009; in the data active = inhibition above about 24%;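 note: stimulated with the GPR7 agonist NPW; 0% = agonist plus vehicle and 100% = vehicle alone without agonist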
MCHR1 antagonist – MCHR1 antagonists in cells, counter-screen for GPR7 antagonist project, cell-based, fluorescence, human; shares compounds with GPR7 antag; MCHR1-expressing cells, fluorescence antagonist assay; inhibition, % at 4.4 µM; hit rate 62% among 2,400; AID 2148, 2009; in the data active = inhibition above about 22%;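 note: 0% = vehicle with agonist and 100% = vehicle without agonist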
* marks the source's active call; other numbers are inactive results; nt = not tested or not shown.

SMILES	TAAR1 antagonist	GPR7 antag	DAGLB inh	MPTP inh	TAAR1 ag	GPR7 antag cf	MCHR1 antagonist
O=C(NC(=S)Nc1ccc(F)c([N+](=O)[O-])c1)c1ccccc1F	-9.7	4.8	0.6	0.2	-1.2	nt	nt
COc1cccc(NC(=O)c2cccc(C(=O)Nc3cccc(OC)c3)n2)c1	-13.4	-6.6	-2.8	0.8	-2.9	nt	nt
COC(=O)[C@]12C[C@H](CC(=O)N3CCOCC3)C(=O)N(Cc3ccccc3)C1=C[C@H](C1CCCC1)O[C@@H]2C	-4.1	nt	nt	nt	1.0	nt	nt
O=C(NC(Cc1ccccc1)C(=O)N1CCN(S(=O)(=O)c2ccccc2)CC1)c1ccccc1 (centres undefined)	37.8	21.9*	3.0	0.3	8.2	-8.1	3.5
C[C@H](O)[C@@H]1C(=O)N2CCc3c([nH]c4c(-c5ccc6c(c5)OCO6)cccc34)[C@@H]2C[C@@H]1N(C)C(=O)Nc1ccccc1	24.5	nt	nt	nt	4.2	nt	nt
Nc1nc(C23CC4CC(CC(Cl)(C4)C2)C3)cs1	-8.1	-13.8	-2.5	-0.3	6.8	nt	nt
CCN1CCN(C(c2ccccc2OC)c2nnnn2C2CCCCC2)CC1 (centres undefined)	-9.6	30.1*	-1.0	-1.0	1.0	6.7	8.1
Cc1ccc(S(=O)(=O)n2cccc2/C=C/[N+](=O)[O-])cc1	4.9	nt	7.2	0.0	1.7	nt	nt
O=C(CCN1C(=O)COc2ccccc21)NCc1cccnc1	1.4	28.5*	0.3	-0.3	11.2	-4.4	20.6
Oc1ccc(-c2csc(-c3ccccc3)n2)cc1O	-21.5	26.7*	6.3	8.7	-0.1	17.3	7.2
CCN1C(=O)[C@H]2[C@@H](c3ccc(C)cc3)N3C(=O)N(c4ccc(C)cc4)C(=O)[C@@]3(CC)[C@H]2C1=O	10.3	nt	-1.5	-0.1	-0.1	nt	nt
CCCCNC(=O)C1(C)CCCCN1C(=O)c1oc2ccccc2c1C (centres undefined)	-5.7	nt	nt	-0.9	-2.3	nt	nt
CN(Cc1ccc2c(c1)CCCN2C)C(=O)[C@@H](Cc1ccccc1)NC(=O)[C@H]1O[C@@H](n2ccc(=O)[nH]c2=O)[C@H](O)[C@@H]1O	11.9	nt	nt	nt	-0.1	nt	nt
Cc1noc(C)c1-c1ccc(C(=O)NCc2ccc(Cl)cc2)c2occc12	-6.4	nt	nt	-0.4	-0.1	nt	nt
COC(=O)N1C[C@H](Oc2ncccn2)[C@H]2C[C@@H]1c1ccccc1O2	-35.4	nt	nt	nt	3.2	nt	nt
Cc1cc(SCC(=O)NN=C2CCN(C(C)C)CC2)c(C)cc1Br	-1.2	-1.8	-3.6	-0.2	1.5	nt	nt
CCOC(=O)Nc1cc(=O)c2ccccc2o1	8.7	21.3*	-0.4	0.1	10.0	2.5	18.8
COc1cc(/C=N/NC(=O)CSCc2ccc([N+](=O)[O-])cc2)cc(OC)c1OC	9.3	22.4*	-0.6	0.6	2.0	25.7*	22.6*
Cn1c(=O)cc2c3c(c(N4CCCCC4)ccc31)C(=O)c1ccccc1-2	4.5	-16.9	nt	7.9	-0.1	nt	nt
COC(=O)NC(NC(=S)Nc1cccc(C)c1)C(Cl)(Cl)Cl (centres undefined)	13.5	-5.4	2.3	0.7	7.2	nt	nt
O=c1cccc(-c2ccc3ccccc3c2)o1	-6.3	nt	nt	-0.1	-0.8	nt	nt
C=CCn1c(SC(C)C(=O)NCc2ccc3c(c2)OCO3)nnc1C1CCCCC1 (centres undefined)	-5.3	26.1*	-1.3	0.0	10.6	31.6*	28.6*
COc1ccc(N(C)S(=O)(=O)c2ccc(Cl)c(C(=O)NCCc3ccc(Cl)cc3)c2)cc1	25.3	44.8*	-5.6	-1.3	5.2	48.2*	49.6*
COC(=O)C1=C(C)N(C)C(=NCc2cccc(C(F)(F)F)c2)NC1c1ccc(F)cc1 (centres undefined)	21.8	nt	nt	nt	15.7	nt	nt
COc1ccc(CCNC(=O)CN(Cc2ccc(Cl)cc2)S(C)(=O)=O)cc1	1.8	24.5*	-0.8	3.2	2.0	12.7	12.9
SMILES	TAAR1 antagonist	GPR7 antag	DAGLB inh	MPTP inh	TAAR1 ag	GPR7 antag cf	MCHR1 antagonist
CC(C)c1nc(SCC(=O)c2c[nH]c3ccccc23)n[nH]1	1.8	32.6*	3.9	0.9	-0.5	8.3	17.6
Cc1cccc(N2CCN(C(=O)c3ccc(CS(=O)Cc4cccc(Cl)c4)o3)CC2)c1C (centres undefined)	31.8	41.9*	2.4	-0.5	1.9	10.9	30.9*
Cc1ccc(NC(=O)CN2C(=O)NC(C)(c3ccc(Cl)cc3)C2=O)cc1 (centres undefined)	20.7	22.5*	-2.5	-1.9	41.1*	42.7*	28.5*
CN(C)CC(CCC(CN(C)C)C(O)(c1ccccc1)c1ccccc1)C(O)(c1ccccc1)c1ccccc1 (centres undefined)	7.0	53.1*	nt	nt	2.0	61.5*	67.6*
CCOC(=O)c1c(NC(=O)C2COc3ccccc3O2)sc2c1CC(C)(C)NC2(C)C (centres undefined)	13.4	23.5*	-3.4	0.4	15.1	31.8*	37.8*
CC(=O)Nc1ccc(NC(=O)CC(C)n2ccnc2)cc1 (centres undefined)	1.3	6.2	-1.4	-0.2	0.7	nt	nt
OC(C#CCCN1CCCCC1)(c1ccccc1)C1CCCCC1 (centres undefined)	-4.4	11.8	-0.6	7.0	1.6	nt	nt
Cc1ccc(S(=O)(=O)N2[C@@H](CO)CO[C@H]2CC(=O)OCc2ccccc2)cc1	-14.3	nt	nt	0.1	1.6	nt	nt
CC1CCN(CC(=O)c2cccs2)CC1	-21.9	-4.6	0.9	-0.1	1.9	nt	nt
CC(C)c1ccc(NC2CCCN(C(=O)CC3CCCC3)C2)cc1 (centres undefined)	-11.2	35.2*	-3.2	-0.3	4.5	30.2*	26.9*
CC1CN(Cc2ccccc2)C(=S)N(c2ccccc2)C1=O (centres undefined)	-7.2	nt	-5.2	0.0	2.0	nt	nt
COc1ccc(C)cc1NC(=O)c1ccc(N(C)S(C)(=O)=O)cc1	13.7	30.8*	1.2	0.5	-0.5	7.1	15.6
O=C(CC[C@H]1O[C@@H](n2ccc(=O)[nH]c2=O)[C@H](O)[C@@H]1O)NCC(c1ccccc1)c1ccccc1	-15.8	nt	nt	0.3	0.9	nt	nt
Clc1ccc(OCCCNCc2ccccc2)c(Br)c1	5.9	25.5*	0.1	-1.4	6.2	39.8*	54.4*
CC(NC(=O)Cn1c(NCCO)nc2ccccc21)C1CC2CCC1C2 (centres undefined)	1.4	33.4*	-3.8	-1.4	5.9	27.0*	21.0
Nc1c(C(=O)O)ccc2c1C(=O)c1ccccc1C2=O	13.2	23.0*	29.7	9.0	0.9	4.8	2.7
NC(=O)Nc1ccc(Oc2ncc(C(F)(F)F)cc2Cl)cc1	-5.4	-4.6	-2.8	-0.1	-0.2	nt	nt
Cc1cccc(C)c1-n1nnnc1C1(Nc2ccccc2)CCCCC1	-15.4	-13.3	-2.1	0.7	-2.2	nt	nt

Screens from PubChem BioAssay.
